Test results from ChEMBL document CHEMBL1127451, “Benzoselenazolinone derivatives designed to be glutathione peroxidase mimetics feature inhibition of cyclooxygenase/5-lipoxygenase pathways and anti-inflammatory activity” (1994).

Experiments:
[1] = In vitro glutathione peroxidase activity at 2*10e-7M using hydrogen peroxide, activity given in percentage of ebselen''s activity; assay type: functional
[2] = In vitro glutathione peroxidase activity at 2*10e-7M using tert-butyl hydroperoxide, activity given in percentage of ebselen''s activity; assay type: functional
Rattus norvegicus [3] = assay: Tested for acute anti-inflammatory activity of the antirat serum-induced edema in rats at dose of 30 mg/kg at time interval- 0.5 hr; assay type: functional
Outline: (§1)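 Fasted Wistar rats (200–240 g), six per group, receive drug orally in 2% gelatin. One hour later, 0.1 mL rabbit antirat serum is injected subplantar into the hind paw. Paw volume is measured by water plethysmometry at injection and at 0.5, 1, 2, 3 and 4 h. Results are percent inhibition of swelling versus vehicle-treated rats.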

Rattus norvegicus [4] = assay: Tested for acute anti-inflammatory activity of the antirat serum-induced edema in rats at dose of 30 mg/kg at time interval- 1 hr; assay type: functional; outline: as §1
Rattus norvegicus [5] = assay: Tested for acute anti-inflammatory activity of the antirat serum-induced edema in rats at dose of 30 mg/kg at time interval- 2 hr; assay type: functional; outline: as §1
Rattus norvegicus [6] = assay: Tested for acute anti-inflammatory activity of carrageenan-induced foot edema in rats at dose of 100 mg/kg at time interval- 0.5 hr; assay type: functional
Outline: (§2)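 Fasted Wistar rats (200–240 g), six per group, receive drug orally in 2% gelatin. One hour later, 0.1 mL 2% carrageenan in […] is injected subplantar into the hind paw. Paw volume is measured by water plethysmometry at injection and at 0.5, 1, 2, 3 and 4 h. Results are percent inhibition of swelling versus vehicle-treated rats.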

Rattus norvegicus [7] = assay: Tested for acute anti-inflammatory activity of carrageenan-induced foot edema in rats at dose of 100 mg/kg at time interval- 1 hr; assay type: functional; outline: as §2
Rattus norvegicus [8] = assay: Tested for acute anti-inflammatory activity of carrageenan-induced foot edema in rats at dose of 100 mg/kg at time interval- 3h; assay type: functional; outline: as §2
Rattus norvegicus [9] = assay: Tested for acute anti-inflammatory activity of carrageenan-induced foot edema in rats at dose of 100 mg/kg at time interval- 4 hr; assay type: functional; outline: as §2
Rattus norvegicus [10] = assay: Tested for acute anti-inflammatory activity of carrageenan-induced foot edema in rats at dose of 30 mg/kg at time interval- 0.5 hr; assay type: functional; outline: as §2
Rattus norvegicus [11] = assay: Tested for acute anti-inflammatory activity of carrageenan-induced foot edema in rats at dose of 30 mg/kg at time interval- 1 hr; assay type: functional; outline: as §2
Rattus norvegicus [12] = assay: Tested for acute anti-inflammatory activity of carrageenan-induced foot edema in rats at dose of 30 mg/kg at time interval- 3h; assay type: functional; outline: as §2
Rattus norvegicus [13] = assay: Tested for acute anti-inflammatory activity of carrageenan-induced foot edema in rats at dose of 30 mg/kg at time interval- 4 hr; assay type: functional; outline: as §2
Rattus norvegicus [14] = assay: Tested for acute anti-inflammatory activity of the antirat serum-induced edema in rats at dose of 30 mg/kg at time interval- 3h; assay type: functional; outline: as §1
Rattus norvegicus [15] = assay: Tested for acute anti-inflammatory activity of the antirat serum-induced edema in rats at dose of 30 mg/kg at time interval- 4 hr; assay type: functional; outline: as §1
Rattus norvegicus [16] = assay: Tested for acute anti-inflammatory activity of the antirat serum-induced edema in rats at dose of 3 mg/kg at time interval- 1 hr; assay type: functional; outline: as §1
Rattus norvegicus [17] = assay: Tested for acute anti-inflammatory activity of the antirat serum-induced edema in rats at dose of 3 mg/kg at time interval- 2 hr; assay type: functional; outline: as §1
Rattus norvegicus [18] = assay: Tested for acute anti-inflammatory activity of the antirat serum-induced edema in rats at dose of 3 mg/kg at time interval- 3h; assay type: functional; outline: as §1
Rattus norvegicus [19] = assay: Tested for acute anti-inflammatory activity of the antirat serum-induced edema in rats at dose of 3 mg/kg at time interval- 4 hr; assay type: functional; outline: as §1
Rattus norvegicus [20] = assay: Tested for acute anti-inflammatory activity of carrageenan-induced foot edema in rats at dose of 3 mg/kg at time interval- 0.5 hr; assay type: functional; outline: as §2
Rattus norvegicus [21] = assay: Tested for acute anti-inflammatory activity of carrageenan-induced foot edema in rats at dose of 3 mg/kg at time interval- 1 hr; assay type: functional; outline: as §2
Rattus norvegicus [22] = assay: Tested for acute anti-inflammatory activity of carrageenan-induced foot edema in rats at dose of 3 mg/kg at time interval- 2 hr; assay type: functional; outline: as §2
Rattus norvegicus [23] = assay: Tested for acute anti-inflammatory activity of carrageenan-induced foot edema in rats at dose of 3 mg/kg at time interval- 3h; assay type: functional; outline: as §2
Rattus norvegicus [24] = assay: Tested for acute anti-inflammatory activity of carrageenan-induced foot edema in rats at dose of 3 mg/kg at time interval- 4 hr; assay type: functional; outline: as §2
Rattus norvegicus [25] = assay: Tested for acute anti-inflammatory activity of the antirat serum-induced edema in rats at dose of 100 mg/kg at time interval- 0.5 hr; assay type: functional; outline: as §1
Rattus norvegicus [26] = assay: Tested for acute anti-inflammatory activity of the antirat serum-induced edema in rats at dose of 100 mg/kg at time interval- 1 hr; assay type: functional; outline: as §1
Rattus norvegicus [27] = assay: Tested for acute anti-inflammatory activity of the antirat serum-induced edema in rats at dose of 100 mg/kg at time interval- 2 hr; assay type: functional; outline: as §1
Rattus norvegicus [28] = assay: Tested for acute anti-inflammatory activity of the antirat serum-induced edema in rats at dose of 100 mg/kg at time interval- 3h; assay type: functional; outline: as §1
Rattus norvegicus [29] = assay: Tested for acute anti-inflammatory activity of the antirat serum-induced edema in rats at dose of 100 mg/kg at time interval- 4 hr; assay type: functional; outline: as §1
Rattus norvegicus [30] = assay: Tested for acute anti-inflammatory activity of carrageenan-induced foot edema in rats at dose of 30 mg/kg at time interval- 2 hr; assay type: functional; outline: as §2
Rattus norvegicus [31] = assay: Tested for acute anti-inflammatory activity of carrageenan-induced foot edema in rats at dose of 100 mg/kg at time interval- 2 hr; assay type: functional; outline: as §2
Rattus norvegicus [32] = assay: Tested for acute anti-inflammatory activity of the antirat serum-induced edema in rats at dose of 3 mg/kg at time interval- 0.5 hr; assay type: functional; outline: as §1
[33] = Inhibition of spontaneous lipid peroxidation at 10e-5 M in rat brain homogenate
[34] = Inhibition of [Fe(2+)]/ascorbate-induced lipid peroxidation at 10e-5 M in rat brain homogenate

Row | Compound | GSH-Px activity [1] | GSH-Px activity [2] | inhibition in vivo at 30 mg/kg (Rattus norvegicus [3]) [%] | inhibition in vivo at 30 mg/kg (Rattus norvegicus [4]) [%] | inhibition in vivo at 30 mg/kg (Rattus norvegicus [5]) [%] | inhibition in vivo at 100 mg/kg (Rattus norvegicus [6]) [%] | inhibition in vivo at 100 mg/kg (Rattus norvegicus [7]) [%] | inhibition in vivo at 100 mg/kg (Rattus norvegicus [8]) [%] | inhibition in vivo at 100 mg/kg (Rattus norvegicus [9]) [%] | inhibition in vivo at 30 mg/kg (Rattus norvegicus [10]) [%] | inhibition in vivo at 30 mg/kg (Rattus norvegicus [11]) [%] | inhibition in vivo at 30 mg/kg (Rattus norvegicus [12]) [%] | inhibition in vivo at 30 mg/kg (Rattus norvegicus [13]) [%] | inhibition in vivo at 30 mg/kg (Rattus norvegicus [14]) [%] | inhibition in vivo at 30 mg/kg (Rattus norvegicus [15]) [%] | inhibition in vivo at 3 mg/kg (Rattus norvegicus [16]) [%] | inhibition in vivo at 3 mg/kg (Rattus norvegicus [17]) [%] | inhibition in vivo at 3 mg/kg (Rattus norvegicus [18]) [%] | inhibition in vivo at 3 mg/kg (Rattus norvegicus [19]) [%] | inhibition in vivo at 3 mg/kg (Rattus norvegicus [20]) [%] | further results
1 | Nc1ccc(C(=O)c2ccccc2)cc1[Se][Se]c1cc(C(=O)c2ccccc2)ccc1N | 261 | 300 | -23.4 | -18.2 | 0.7 | -27 | 40.4 | 9.2 | 5 | -20.6 | 43.3 | 13.7 | 8.5 | -3.7 | 5.5 | -7.9 | -3.3 | 0.2 | 4.8 | -33.3 | inhibition in vivo at 3 mg/kg (Rattus norvegicus [21]): 39%; inhibition in vivo at 3 mg/kg (Rattus norvegicus [22]): 45%; inhibition in vivo at 3 mg/kg (Rattus norvegicus [23]): 32.9%; inhibition in vivo at 3 mg/kg (Rattus norvegicus [24]): 18.2%; inhibition in vivo at 100 mg/kg (Rattus norvegicus [25]): -37.5%; inhibition in vivo at 100 mg/kg (Rattus norvegicus [26]): 7.2%; inhibition in vivo at 100 mg/kg (Rattus norvegicus [27]): 4.9%; inhibition in vivo at 100 mg/kg (Rattus norvegicus [28]): -3.9%; inhibition in vivo at 100 mg/kg (Rattus norvegicus [29]): 2%; inhibition in vivo at 30 mg/kg (Rattus norvegicus [30]): 18.7%; inhibition in vivo at 100 mg/kg (Rattus norvegicus [31]): 29.2%; inhibition in vivo at 3 mg/kg (Rattus norvegicus [32]): -16.8%; inhibition [33]: 87%; inhibition [34]: 95%
2 | O=C(c1ccccc1)c1ccc2[nH]c(=O)[se]c2c1 | 0 | 0 | -9.8 | 5.3 | 25.6 | -76.2 | 9.9 | 58.5 | 55.5 | -22.2 | 14.2 | 35.6 | 26.1 | 19.7 | 25.2 | -16.7 | -10.7 | -14.1 | -1.4 | -42.9 | inhibition in vivo at 3 mg/kg (Rattus norvegicus [21]): -7.8%; inhibition in vivo at 3 mg/kg (Rattus norvegicus [22]): 27.8%; inhibition in vivo at 3 mg/kg (Rattus norvegicus [23]): 27.5%; inhibition in vivo at 3 mg/kg (Rattus norvegicus [24]): 9.6%; inhibition in vivo at 100 mg/kg (Rattus norvegicus [25]): -0.5%; inhibition in vivo at 100 mg/kg (Rattus norvegicus [26]): 6%; inhibition in vivo at 100 mg/kg (Rattus norvegicus [27]): 12.7%; inhibition in vivo at 100 mg/kg (Rattus norvegicus [28]): 18%; inhibition in vivo at 100 mg/kg (Rattus norvegicus [29]): 19.3%; inhibition in vivo at 30 mg/kg (Rattus norvegicus [30]): 31.7%; inhibition in vivo at 100 mg/kg (Rattus norvegicus [31]): 51.6%; inhibition in vivo at 3 mg/kg (Rattus norvegicus [32]): -41.8%; inhibition [33]: 0%; inhibition [34]: -3%
